Assay results as given in ChEMBL document CHEMBL4513216, “Probing the Open Global Health Chemical Diversity Library for Multistage-Active Starting Points for Next-Generation Antimalarials” (ACS Infect Dis, 2020).

Experiment: Toxicity liver stage against HepG2, at 10uM
Assay type: cell-based
Set-up: test concentration 10 uM, cell line HepG2-A16-CD81EGFP
Conditions: human, HepG2-A16-CD81EGFP cells; read-out: INHIBITION
Procedure, shortened: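 Uninfected HepG2-A16-CD81EGFP cells, 3 × 10^3 per well, 1536-well, plated on prespotted compound at 10 μM final, parasite-free screening media added to match infected plates; puromycin 10 μM positive, DMSO 0.5% negative; run in parallel with 48 h PbLuc assay at 37 °C, 5% CO2; viability by CellTiter-Glo luminescence, normalized to controls.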

Row | Structure (SMILES) | cytotoxicity at 10 µM
1 | CCc1ccc(C(N)c2cccc(S(C)(=O)=O)c2)cc1 (stereo not given) | -10.9%
2 | COCCN1CCN(CCS(=O)(=O)C(F)(F)F)CC1C (stereo not given) | -5.77%
3 | NC(=O)c1ccc(CN2CCCC(N3CCCCCC3)C2)cc1 (stereo not given) | -6.46%
4 | Cc1cc(C(=O)NCc2ccc(N3CCCC(C(N)=O)C3)cc2)on1 (stereo not given) | -9.56%
5 | CCc1oc(C(=O)NCCc2nc(C(=O)O)cs2)cc1CN1CCCC1 | 19.3%
6 | O=C(Cc1cccnc1)NC1CCCN(CCCc2ccccc2)C1 (stereo not given) | 11.5%
7 | CC(C)(C)C(=O)N1CCCC1c1nc(O)cc(-c2ccccn2)n1 (stereo not given) | -1.26%
8 | CNc1nc2c(s1)C(c1cccc(Cl)c1Cl)CC(=O)N2 (stereo not given) | 5.97%
9 | O=c1[nH]c2ccccc2c(=O)n1Cc1nnnn1C1CC1 | -16.1%
10 | CCN(Cc1ccncc1)c1cc(C2CCNCC2)nc(C)n1 | 4.34%
11 | CCN(Cc1noc(C)n1)C(=O)CC1C(=O)NCCN1CC(C)(C)C (stereo not given) | 2.78%
12 | Cc1cccc(C(=O)N2CCCN(Cc3cnn(C)c3)CC2)n1 | -10.5%
13 | CCc1cc(C(=O)N2CCCn3nc(CCC(=O)O)cc3C2)cs1 | -3.32%
14 | CCN(C(=O)NCc1cccnc1N(C)C)C(C)c1cccnc1 (stereo not given) | -4.6%
15 | CC(Cc1ccco1)NC(=O)CCn1cccn1 (stereo not given) | -6.19%
16 | CC(C)n1nc(CN(C)C)c2c1CN(C(=O)CC1CC1)CC2 | -6.72%
17 | CCOCC1CN(Cc2cnn(C)c2)Cc2c1cnn2CC (stereo not given) | -83.4%
18 | CCOc1ncccc1CNC(=O)c1csc(Br)c1 | 0.291%
19 | Cc1nn(C)c(Cl)c1C1CCCN1C(=O)CCNc1ncccn1 (stereo not given) | -7.42%
20 | O=C(NCCCO)Nc1cnc2cc(Cl)ccc2c1O | 2.05%
21 | O=C(c1sccc1C1CC1)N1CCN(CC(F)(F)F)CC1 | -1.58%
22 | O=C(c1ccc(C2CCCN2C(=O)c2cscn2)s1)N1CCSCC1 (stereo not given) | -4.31%
23 | O=C(c1cnccn1)N1CCN(Cc2csc(-c3ccccc3)n2)CC1 | -3.32%
24 | OC1(CNCCc2csc(-c3cccnc3)n2)CCNC1 (stereo not given) | 2.76%
25 | CCN1CCN(C2CCN(Cc3nnc(C(C)C)o3)CC2)C1=O | -0.677%
26 | COc1ccc(NC(C)=O)c(N2CCN(C(C)=O)CC2)n1 | -8.83%
27 | COCC(NC(=O)c1cccnc1)c1cccc(C(F)(F)F)c1 (stereo not given) | -12.9%
28 | Cc1nnc(N2C[C@@H]3CCCO[C@@H]3[C@H](N(C)C)C2)s1 | 17.5%

Row | Structure (SMILES) | cytotoxicity at 10 µM
29 | CCC1=N[C@@]2(CC[C@@H]3CN(C(=O)Nc4ccccc4)C[C@@H]32)C(=O)N1CC | 2.93%
30 | CS(=O)(=O)N1CC[C@@H]2[C@@H]1CCN2Cc1ccc2c(c1)OCO2 | -5.96%
31 | CN1CCC2(COCc3cnc(-c4ccccc4)nc32)C1 (stereo not given) | -1.5%
32 | CC(=O)N1CCCC1c1cccc(Oc2ccccc2F)n1 (stereo not given) | -2.53%
33 | O=C(NCc1ccco1)[C@@]12CCO[C@@H]1CCN(CC1CCOCC1)C2 | 6.06%
34 | CCOCc1ccc(CNC2=NCCCN2)cc1 | -51.5%
35 | CN1CC(c2cc(O)nc(NCc3cccc(F)c3)n2)CC1=O (stereo not given) | 1.96%
36 | CC(=O)N1CCC(Cc2cncc(-c3c(C)n[nH]c3C)n2)C1 (stereo not given) | -19.4%
37 | CNc1nc2c(s1)C(=O)CN(C(=O)[C@@H](N)Cc1cccc(OC)c1)C2 | -4.08%
38 | CCNc1cc2c(nn1)CCN(C(=O)c1ccc(-n3cnnc3)cc1)C2 | -3.51%
39 | CCC1=NN2C(=N)/C(=C/c3cccc(Cl)c3)C(=O)N=C2S1 | -11.8%
40 | CCCc1nc(C)cc(N2CCC3(CCC(=O)N(CC4CC4)C3)CC2)n1 | 14.9%
41 | CCN(Cc1cnc(C)cn1)C1CCN(c2ccccc2)C1=O (stereo not given) | 4.81%
42 | CC(NCc1cnn(C)c1)c1noc(-c2ccc(Cl)cc2)n1 (stereo not given) | 3.97%
43 | CCOCCN1CCN(CCC(=O)N2CCCCC2)CC1C (stereo not given) | -5.99%
44 | CCc1nc(CNC(=O)Nc2ccc(C(=O)NC)cc2C)cs1 | 16.4%
45 | O=C(NCCN1CCOCC1)C(OC1CCCC1)c1ccccc1 (stereo not given) | -2.99%
46 | C[C@@H]1CN(Cc2nc(C(N)=O)no2)CC[C@@]1(O)C1CC1 | -50.3%
47 | COc1ccc(C(=O)NS(=O)(=O)c2cc(Cl)sc2Cl)cc1OC(F)F | -4.73%
48 | CC(C)(C)n1cc(C#N)cc1NC(=O)CCS(=O)(=O)C1CCCC1 | -0.935%
49 | Cc1ccc(CNC(=O)c2ccc(CNS(C)(=O)=O)o2)cc1F | 15.2%
50 | CCN1CCn2c(-c3cccc(F)c3)cnc2C12CCN(C(C)=O)CC2 | -1.09%
51 | Nc1nnc(CCNc2ncnc3c2CCN(C(=O)C2CC2)C3)s1 | -7%
52 | Cc1noc(C)c1CN1CCC2(CCN(Cc3cccc(F)c3)CC2)C1 | -122%
53 | CCCS(=O)(=O)c1ccc(N2CCN(c3ccccn3)CC2)nn1 | -82.5%
54 | Cn1ncc(C(=O)N2CCN(S(C)(=O)=O)CC2)c1Cl | 7.58%
55 | CS(=O)(=O)Nc1ccn(Cc2cccc(F)c2)n1 | 13.1%
